Screens deposited in PubChem by several laboratories.
KCNK9 inh = inhibitors of human KCNK9 two-pore domain potassium channel; B-score at 10 µM; HEK293 KCNK9, FluxOR thallium flux fluorescence; active compounds read low; hit rate 1.2% among 310,000;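 active = ratio B-score over 3 SD below the library mean, with starting fluorescence within 5 SD of its mean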;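 note: negative B-score means less thallium flux so channel inhibition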
KCC2 mod = modulates chloride dependent transport by human KCC2; B-score of Tl+ flux slope (higher = more flux/activation; lower = inhibition) at 10 µM; KCC2 cells, thallium flux FluoZin-2 fluorescence; Q9H2X9; hit rate 2.2% among 190,000;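 active = thallium flux slope and its plate-corrected score both differing from the plate sample mean at a set confidence after two filtering rounds, in either direction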;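 note: slope of fluorescence scaled to starting intensity during 10 to 20 s after thallium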
KCNK3 block = human KCNK3 channel inhibition, primary screen; O14649; CHO-KCNK3 thallium flux, FluxOR fluorescence; active compounds read low; B-score at 10 µM; hit rate 0.84% among 340,000; AID 602410;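 active = B-score under library mean minus 4 SD, starting fluorescence ratio at most library mean plus 5 SD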;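 note: more negative B-score means stronger inhibition of thallium flux through KCNK3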
hERG protect = shields human hERG channel from block by proarrhythmic agents; Q12809; CHO-hERG, FluxOR thallium flux, dofetilide IC70 present; activation (rescue from dofetilide block), less the hit threshold, % at 10 µM; hit rate 0.51% among 310,000; AID 1511;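 active = activation above the mean of controls blocked by dofetilide plus 5 SD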;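 note: thallium influx through hERG after potassium depolarization seen as dye fluorescence rise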
Target sequence (Q12809 whole entry, looked up): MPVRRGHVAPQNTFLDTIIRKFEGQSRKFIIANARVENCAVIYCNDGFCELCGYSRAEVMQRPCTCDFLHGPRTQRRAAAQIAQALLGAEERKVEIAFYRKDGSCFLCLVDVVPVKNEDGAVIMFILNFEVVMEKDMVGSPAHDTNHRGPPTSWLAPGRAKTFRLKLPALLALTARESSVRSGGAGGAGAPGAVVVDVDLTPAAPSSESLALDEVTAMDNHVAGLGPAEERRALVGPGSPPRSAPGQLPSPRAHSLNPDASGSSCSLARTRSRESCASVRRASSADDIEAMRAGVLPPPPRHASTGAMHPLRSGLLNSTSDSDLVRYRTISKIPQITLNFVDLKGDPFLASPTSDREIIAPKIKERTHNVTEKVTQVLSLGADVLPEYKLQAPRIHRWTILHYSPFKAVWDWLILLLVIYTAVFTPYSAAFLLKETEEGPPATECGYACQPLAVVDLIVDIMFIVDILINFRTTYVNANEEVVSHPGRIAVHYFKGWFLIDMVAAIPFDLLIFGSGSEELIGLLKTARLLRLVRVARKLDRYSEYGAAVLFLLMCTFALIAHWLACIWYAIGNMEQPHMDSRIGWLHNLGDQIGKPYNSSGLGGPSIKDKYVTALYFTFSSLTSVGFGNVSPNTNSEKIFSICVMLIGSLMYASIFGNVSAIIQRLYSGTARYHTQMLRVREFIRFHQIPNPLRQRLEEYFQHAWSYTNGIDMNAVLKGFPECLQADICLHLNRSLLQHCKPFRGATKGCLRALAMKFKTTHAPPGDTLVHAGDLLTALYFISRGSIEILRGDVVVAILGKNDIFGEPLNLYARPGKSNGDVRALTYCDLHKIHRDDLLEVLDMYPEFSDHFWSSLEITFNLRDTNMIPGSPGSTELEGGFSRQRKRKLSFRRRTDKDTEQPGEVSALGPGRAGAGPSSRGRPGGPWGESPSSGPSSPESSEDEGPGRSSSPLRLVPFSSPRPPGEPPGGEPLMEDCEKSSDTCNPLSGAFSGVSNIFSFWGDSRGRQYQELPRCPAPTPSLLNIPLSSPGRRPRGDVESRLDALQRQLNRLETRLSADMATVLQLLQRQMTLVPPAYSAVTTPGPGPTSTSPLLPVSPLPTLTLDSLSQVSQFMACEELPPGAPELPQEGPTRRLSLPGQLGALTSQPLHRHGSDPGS
KCNQ1 inh = human KCNQ1 channel inhibition | P51787 | CHO-K1 KCNQ1, FluxOR thallium flux fluorescence; active compounds read high | B-score at 10 µM | hit rate 1.3% among 310,000 | AID 2642;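 active = compounds whose thallium flux B-score, printed positive for inhibition, exceeds three library SD while starting fluorescence stays within three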;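 note: channel opened by potassium depolarization with thallium stimulus after 20 min compound exposure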
KCNQ1 pot = human KCNQ1 channel potentiation or activation; CHO-K1 KCNQ1, thallium flux FluxOR fluorescence; active compounds read high; AID 2648; B-score at 10 µM; hit rate 0.35% among 310,000; P51787;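 active = fluorescence ratio B-score, a plate-corrected score, at least three library SD, with initial intensity B-score within 5 SD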
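Test system: CHO-K1 cells stably expressing KCNQ1 / Medium: assay buffer / Also added: depolarizing K+/Tl+ stimulus, K2SO4 and Tl2SO4 each 12.5 mM in 5x stock / Incubation: 90 min dye loading and 20 min compound exposure, both at room temperature / Signal: thallium influx via FluxOR fluorescence, kinetic imaging / Evaluation: B score of baseline-normalized fluorescence ratio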
KCNK9 block conf = human KCNK9 inhibitor confirmation; shares compounds with KCNK9 inh; HEK293 KCNK9 cells, FluxOR thallium flux fluorescence; inhibition, % at 10 µM; hit rate 43% among 4,900; AID 492992;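 active = thallium signal inhibited by more than 5 SD of the compound-free buffer control wells, on both duplicate plates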;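 note: 0% = assay buffer control wells without compound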
Kir2-1 spec = selectivity of KCNK9 modulators against mouse Kir2.1; shares compounds with KCNK9 inh; Kir2.1 cells, FluxOR thallium flux fluorescence; inhibition, % at 10 µM; hit rate 4% among 4,900; AID 492993;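 active = thallium signal drop more than 5 SD beyond the mean of the no-compound control wells, seen in both duplicate plates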;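 note: signal is fluorescence rise after thallium addition divided by baseline fluorescence; plate controls were assay buffer only for no effect and full block by chlorpromazine control for full effect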
KCNK9 uninduced = second counter-screen for KCNK9 modulators: effect in non-induced cells. inhibition, % at 10 µM. shares compounds with KCNK9 inh. non-induced KCNK9-HEK293, FluxOR thallium flux. hit rate 40% among 4,900;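 active = thallium signal drop beyond 5 SD of the untreated control mean, on both duplicate plates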;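 note: plate controls were buffer only IC0 wells for no effect and SID17386958 at its maximal inhibitory level for full effect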
An asterisk follows results filed as active; i = inactive; / = not tested or not shown. This is a sample that favours compounds with a hit; in the whole collection about 4.1% have one here.

SMILES | KCNK9 inh | KCC2 mod | KCNK3 block | hERG protect | KCNQ1 inh | KCNQ1 pot | KCNK9 block conf | Kir2-1 spec | KCNK9 uninduced
O=C(O)Cn1cc(/C=C2\C(=O)NC(=O)N(c3ccc(Cl)cc3)C2=O)c2ccccc21 | i | / | i | -5 | i | i | / | / | /
CCCCN1CCC(O)(c2ccccc2)C(C(=O)c2ccccc2)C1 (stereo unspecified) | i | -0.41 | i | -12 | i | i | i | i | i
CN(C)S(=O)(=O)c1cc(NC(=O)C[N+]23CCN(CC2)CC3)ccc1Cl | i | 0.45 | i | -6 | i | i | / | / | /
Cn1c(O)c(/C=C/C=Nc2ccccc2)c(=O)n(C)c1=O | i | -1.5 | i | -11 | i | i | / | / | /
N#Cc1ccccc1Cn1cc(C(=O)c2cccs2)c2ccccc21 | -8.1* | -0.066 | i | -5 | i | i | i | i | 34%*
CCOC(=O)C1(CCc2ccccc2)CCN(Cc2csc(C(C)=O)c2)CC1 | i | -0.34 | i | -13 | i | i | i | i | i
Cc1nn(CCC#N)c2c1P(=S)(N1CCCC1)OC(c1ccc(F)cc1)=N2 (stereo unspecified) | i | 0.18 | i | -8 | i | i | i | i | i
CN(C)CCN(CC1CCCN(Cc2ccccc2F)C1)C(=O)Cc1c(F)cccc1F (stereo unspecified) | i | / | i | -10 | i | i | / | / | /
Fc1ccc(C2=CCN(C(c3cccs3)c3nnnn3CCc3ccccc3)CC2)cc1 (stereo unspecified) | -14* | -0.98 | i | -6 | i | i | 60%* | i | 36%*
Nc1ccc(-c2ccccc2)cc1 | / | / | i | / | / | / | / | / | /
COC(=O)C(O)(c1ccc(NC(=S)NC(=O)c2ccccc2)cc1)C(F)(F)F (stereo unspecified) | -9.7* | / | i | -7 | i | i | 46%* | i | 26%*
O=C(NCc1ccccc1)c1cccn(Cc2cccc(Cl)c2)c1=O | -11* | / | i | -8 | i | i | 57%* | i | 30%*
COc1ccc(NP(=O)(Oc2ccccc2OC)Oc2ccccc2OC)cc1 | i | -2.7 | i | -13 | i | i | / | / | /
O=C1/C(=C/c2cc3c(cc2Cl)OCO3)N2CCC1CC2 | i | -0.042 | / | -10 | i | i | / | / | /
CCCCn1c(=O)c(C(=O)Nc2ccccc2S(N)(=O)=O)c(O)c2ccccc21 | i | -2.3 | i | -4 | i | i | / | / | /
O=C(N/N=C/c1c(O)n(Cc2ccc(F)cc2)c(=O)[nH]c1=O)c1ccccc1 | i | 0.52 | i | -10 | i | i | / | / | /
Cc1ccccc1N1CCN(C2CCCN(C(=O)COc3ccccc3)C2)CC1 (stereo unspecified) | i | / | i | -12 | i | i | i | i | i
COc1ccc(C(=O)C2CCCN(C3CSCCSC3)C2)c(C)c1 (stereo unspecified) | i | 1.1 | i | -8 | i | i | i | i | i
Cc1ccc(C[n+]2c(-c3ccc(C)cc3)cc(-c3ccc(C)cc3)cc2-c2ccc(C)cc2)cc1 | -13* | / | -8.7* | -42 | i | 34* | 61%* | 81%* | 38%*
CCCCNC(=O)c1c(N)n(CCCOC)c2nc3ccccc3nc12 | -8.7* | -0.82 | i | -28 | i | i | i | i | i
CSc1ccc(C(=O)C2CCCN(Cc3cc4ccccc4[nH]3)C2)cc1 (stereo unspecified) | i | 0.41 | i | -26 | i | i | i | 50%* | i
O=C1/C(=C\c2ccc(Cl)c(Cl)c2)N2CCC1CC2 | i | -0.23 | i | -9 | i | i | i | i | i
CCOC(=O)C1(CCc2ccccc2)CCN(Cc2cccc3cnccc23)CC1 | i | 0.75 | i | -15 | i | i | i | i | i
COc1ccc(OC)c(NP(=O)(Oc2ccc(Cl)cc2)Oc2ccc(Cl)cc2)c1 | -11* | -0.23 | i | -6 | i | i | 76%* | i | 44%*
O=C1/C(=C\c2cc3c(cc2Cl)OCO3)N2CCC1CC2 | i | -0.67 | i | 4 | i | i | i | i | i
SMILES | KCNK9 inh | KCC2 mod | KCNK3 block | hERG protect | KCNQ1 inh | KCNQ1 pot | KCNK9 block conf | Kir2-1 spec | KCNK9 uninduced
CCOc1cc2c(cc1OCC)-n1cccc1C(c1cccc(F)c1F)NC2 (stereo unspecified) | i | / | i | -4 | i | i | / | / | /
O/N=C/c1c[nH]c2ccccc12 | i | 0.53 | i | -9 | i | i | / | / | /
CCC1(c2ccc(N)cc2)CCC(=O)NC1=O (stereo unspecified) | i | / | i | -6 | i | i | / | / | /
Cn1cccc1/C=C1\C(=O)NC(=O)N(Cc2ccco2)C1=O | i | -1.2 | i | -9 | i | i | / | / | /
CCCCCCCCCCOC(=O)CCN1CC1 | / | / | i | / | / | / | / | / | /
C=C1C(=O)[C@@]23C[C@H]4[C@@H]5[C@@]6(C)CCC[C@@]57[C@@H]2[C@@H](O)[C@@H]1C[C@H]3[C@H]7N4C6 | i | / | i | -4 | i | i | / | / | /
COc1cc(C)c(CN2CCN(c3ccccc3)CC2)cc1C | i | -0.96 | i | -18 | i | i | i | i | i
CCCCCCCSc1cc(OC)c(CCN(C)C)cc1OC | i | / | i | -26 | i | i | / | / | /
CCOc1ccccc1CN1CCCC(C(=O)c2cc(F)ccc2F)C1 (stereo unspecified) | i | / | i | -1 | i | i | i | i | i
CCc1ccc(N2C(=O)NC(=O)C(CCc3ccncc3)(CCc3ccncc3)C2=O)cc1 | i | 0.11 | i | -2 | i | i | / | / | /
Cc1ccc(OCCn2cccc2/C=C2/C(=O)NC(=O)N(Cc3ccco3)C2=O)cc1 | i | -0.21 | i | -4 | i | i | i | i | i
O=C(O)C(Br)CBr (stereo unspecified) | / | / | i | / | / | / | / | / | /
CC(=O)Nc1ccccc1C(=O)OCC(=O)c1ccc2ccccc2c1 | i | 0.012 | i | -12 | i | i | i | i | i
